Series [1] concerns Mus musculus. Kind of series: Antiobesity activity in DIO mouse assessed as decrease in [cPP(1 to 7),NPY(19 to 23),Ala(31),Alb(32),Gln(34)]-induced food intake at 12.5 mg/kg, po administered 1 hr prior to [cPP(1 to 7),NPY(19 to 23),Ala(31),Alb(32),Gln(34)]-induction measured at 4 hrs relative to vehicle-treated control. It counts as functional. On the set-up: scale not given: the % may be the effect or the level left. Put shortly:
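Diet-induced obese mice dosed orally at 12.5 mg/kg 1 h before icv injection of a Y5-selective agonist (0.1 nmol). Cumulative food intake recorded over the following 4 h.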

The test system of series [2] is Mus musculus. Put plainly: Antiobesity activity in DIO mouse assessed as decrease in [cPP(1 to 7),NPY(19 to 23),Ala(31),Alb(32),Gln(34)]-induced food intake at 12.5 mg/kg, po administered 1 hr prior to [cPP(1 to 7),NPY(19 to 23),Ala(31),Alb(32),Gln(34)]-induction measured at 2 hrs relative to vehicle-treated control. It counts as functional. Also on record: scale not given: the % may be the effect or the level left.

Series [3] concerns the target Cytochrome P450 2C19 (Homo sapiens, UniProt P33261). Put plainly: Inhibition of CYP2C19. It is filed as ADME.
Series [4] can be described thus: Metabolic stability in human liver microsomes assessed as compound remaining after 30 mins. It is filed as ADME, Microsome. The note with it: read-out: Stability. The gist of the method:
(§1)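 Human or rat liver microsomes incubated with compound for 30 min. Result given as percent of parent compound remaining.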

Series [5] addresses Cytochrome P450 3A4 (Homo sapiens, UniProt P08684). Put plainly: Inhibition of CYP3A4. It counts as ADME.
Series [6] has as its target T1, Neuropeptide Y receptor type 5 (Mus musculus, UniProt O70342).
T1 sequence (O70342 whole entry): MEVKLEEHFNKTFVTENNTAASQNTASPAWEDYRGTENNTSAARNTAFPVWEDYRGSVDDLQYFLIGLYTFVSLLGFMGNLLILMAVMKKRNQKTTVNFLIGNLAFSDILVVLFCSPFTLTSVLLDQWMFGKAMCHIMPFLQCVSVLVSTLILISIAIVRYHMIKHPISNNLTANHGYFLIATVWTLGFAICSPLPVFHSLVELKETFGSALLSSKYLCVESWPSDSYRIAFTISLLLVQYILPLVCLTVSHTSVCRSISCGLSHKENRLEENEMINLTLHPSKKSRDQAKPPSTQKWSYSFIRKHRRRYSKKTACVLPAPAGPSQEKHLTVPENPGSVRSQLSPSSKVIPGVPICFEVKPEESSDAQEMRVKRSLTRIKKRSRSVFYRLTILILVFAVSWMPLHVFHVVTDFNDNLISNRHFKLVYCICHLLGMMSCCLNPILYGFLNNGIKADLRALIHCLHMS
Put plainly: Displacement of [125I]PYY from mouse NPY Y5 receptor. The gist of the method: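 Competition binding at mouse NPY Y5 receptors with 125I-PYY as ligand. IC50 is the concentration giving 50% inhibition of total specific binding, taken as the mean of two or more independent assays.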
On the technique in general: Loss of bound radioactivity is the signal in a displacement assay; it reports binding, not function.

Series [7] can be described thus: Kinetic solubility of the compound in 1%DMSO at pH 6.8. It counts as physicochemical. The note with it: read-out: Kinetic_solubility. Put shortly: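 Kinetic solubility measured at pH 6.8 from a 1% DMSO solution.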
The target in series [8] is T2, Cytochrome P450 1A2 (Homo sapiens, UniProt P05177).
T2 sequence (P05177 whole entry): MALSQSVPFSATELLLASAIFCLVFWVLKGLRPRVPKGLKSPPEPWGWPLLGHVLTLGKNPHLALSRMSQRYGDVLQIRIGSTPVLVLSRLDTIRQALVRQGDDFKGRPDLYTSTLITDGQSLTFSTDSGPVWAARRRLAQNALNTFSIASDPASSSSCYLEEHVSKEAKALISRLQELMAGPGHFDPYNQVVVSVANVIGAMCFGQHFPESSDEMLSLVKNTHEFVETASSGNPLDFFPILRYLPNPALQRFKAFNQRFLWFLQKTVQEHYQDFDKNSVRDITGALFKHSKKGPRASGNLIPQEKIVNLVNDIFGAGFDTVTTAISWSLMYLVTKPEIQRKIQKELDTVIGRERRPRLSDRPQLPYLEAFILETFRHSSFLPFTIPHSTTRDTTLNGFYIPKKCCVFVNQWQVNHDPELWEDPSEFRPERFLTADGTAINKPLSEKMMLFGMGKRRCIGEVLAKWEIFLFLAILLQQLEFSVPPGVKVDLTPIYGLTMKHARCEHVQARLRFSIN
Kind of series: Inhibition of CYP1A2. It counts as ADME.

Series [9] in a line: Metabolic stability in rat liver microsomes assessed as compound remaining after 30 mins. It is filed as ADME, Microsome. Conditions: read-out: Stability. Put shortly:
as §1
(Microsomes from liver hold many membrane-bound enzymes, among them those of drug oxidation.)

Series [10] has as its target Cytochrome P450 2C9 (Homo sapiens, UniProt P11712). Kind of series: Inhibition of CYP2C9. It is filed as ADME.
Series [11] has as its target Cytochrome P450 2D6 (Homo sapiens, UniProt P10635). Kind of series: Inhibition of CYP2D6. It counts as ADME.

pIC50: −log10 of the molar value. In brackets after ≈: the same amount, converted by molar mass.

The record followed here is ChEMBL document CHEMBL2157871, “Identification of a novel and orally available benzimidazole derivative as an NPY Y5 receptor antagonist with in vivo efficacy” (Bioorg Med Chem Lett, 2012).

Cytochrome P450 2D6, sequence (P10635 whole entry): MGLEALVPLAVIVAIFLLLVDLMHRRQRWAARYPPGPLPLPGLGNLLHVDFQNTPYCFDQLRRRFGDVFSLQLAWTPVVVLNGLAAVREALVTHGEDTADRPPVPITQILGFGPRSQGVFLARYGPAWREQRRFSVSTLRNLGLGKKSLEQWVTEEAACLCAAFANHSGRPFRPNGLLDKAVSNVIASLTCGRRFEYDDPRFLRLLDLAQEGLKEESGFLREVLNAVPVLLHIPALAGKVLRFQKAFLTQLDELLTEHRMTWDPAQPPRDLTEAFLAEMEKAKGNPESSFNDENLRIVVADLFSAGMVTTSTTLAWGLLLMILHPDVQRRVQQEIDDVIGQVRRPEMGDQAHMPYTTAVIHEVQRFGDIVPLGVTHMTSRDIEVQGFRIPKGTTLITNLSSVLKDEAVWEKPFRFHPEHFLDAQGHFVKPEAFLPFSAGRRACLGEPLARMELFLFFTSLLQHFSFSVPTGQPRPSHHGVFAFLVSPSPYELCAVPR
Cytochrome P450 2C19, sequence (P33261 whole entry): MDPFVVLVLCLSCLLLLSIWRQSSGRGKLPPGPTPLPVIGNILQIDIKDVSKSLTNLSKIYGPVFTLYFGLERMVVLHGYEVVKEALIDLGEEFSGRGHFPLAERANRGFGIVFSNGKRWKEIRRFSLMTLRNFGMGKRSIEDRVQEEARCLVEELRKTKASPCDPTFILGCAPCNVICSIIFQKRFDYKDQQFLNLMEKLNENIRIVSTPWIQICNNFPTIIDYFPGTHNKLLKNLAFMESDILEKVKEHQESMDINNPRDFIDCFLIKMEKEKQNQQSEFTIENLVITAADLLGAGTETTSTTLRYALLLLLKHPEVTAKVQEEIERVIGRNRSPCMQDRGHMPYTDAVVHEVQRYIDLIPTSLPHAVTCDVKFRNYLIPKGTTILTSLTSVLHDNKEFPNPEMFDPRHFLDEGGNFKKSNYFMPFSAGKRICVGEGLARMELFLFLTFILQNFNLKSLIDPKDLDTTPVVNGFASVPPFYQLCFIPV
Cytochrome P450 2C9, sequence (P11712 whole entry): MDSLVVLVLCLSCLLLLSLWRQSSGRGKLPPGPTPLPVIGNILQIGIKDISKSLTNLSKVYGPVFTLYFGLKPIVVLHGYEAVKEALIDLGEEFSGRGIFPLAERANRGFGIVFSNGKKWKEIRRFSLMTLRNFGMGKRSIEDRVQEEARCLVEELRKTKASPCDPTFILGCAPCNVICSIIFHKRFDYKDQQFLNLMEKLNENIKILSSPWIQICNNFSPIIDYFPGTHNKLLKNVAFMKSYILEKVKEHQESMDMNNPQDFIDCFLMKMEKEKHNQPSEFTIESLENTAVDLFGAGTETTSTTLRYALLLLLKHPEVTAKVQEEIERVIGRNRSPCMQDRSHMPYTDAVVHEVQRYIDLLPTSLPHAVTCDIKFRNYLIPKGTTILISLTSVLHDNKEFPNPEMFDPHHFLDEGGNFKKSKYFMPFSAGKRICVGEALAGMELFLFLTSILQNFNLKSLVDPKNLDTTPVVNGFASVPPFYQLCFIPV
Cytochrome P450 3A4, sequence (P08684 whole entry): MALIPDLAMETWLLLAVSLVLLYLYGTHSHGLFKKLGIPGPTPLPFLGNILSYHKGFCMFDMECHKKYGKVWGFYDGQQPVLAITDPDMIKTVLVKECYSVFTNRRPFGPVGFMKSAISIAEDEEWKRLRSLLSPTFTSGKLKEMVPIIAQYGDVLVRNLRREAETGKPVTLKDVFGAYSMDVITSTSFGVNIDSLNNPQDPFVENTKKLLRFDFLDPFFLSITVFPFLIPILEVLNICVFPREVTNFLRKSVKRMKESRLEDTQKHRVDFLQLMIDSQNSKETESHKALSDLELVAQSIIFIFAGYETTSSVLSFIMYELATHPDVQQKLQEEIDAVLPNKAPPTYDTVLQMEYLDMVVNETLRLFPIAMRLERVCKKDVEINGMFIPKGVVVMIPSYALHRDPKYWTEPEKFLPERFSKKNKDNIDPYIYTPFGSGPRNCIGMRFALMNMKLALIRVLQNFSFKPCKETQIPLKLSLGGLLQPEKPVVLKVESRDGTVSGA

Consider `CCS(=O)(=O)c1ccc2[nH]c(N3CCO[C@H](c4ccccc4)C3)nc2c1`, for which the Activity in series [1] was found to be 71%; in series [2], 67.2%.

For `CCS(=O)(=O)c1ccc2nc(N3CCOC(c4ccccc4)C3)[nH]c2c1` (configuration not stated), the INH in series [3], in [5], in [8], in series [10] and in series [11] was over 20 µM each time. Moreover, the remaining at 0.5 h in [4] was found to be 89%; in series [9], 76.1%. Moreover, the pIC50 – broadly, the IC50 on a negative log10 scale, so that one unit is a factor of ten – in series [6] was 9.37. The solubility kinetic in series [7] was over 50 µM. In addition, the Activity in series [1] was determined as 42.7%; in series [2] it was 56%.

Regarding `CCS(=O)(=O)c1ccc2[nH]c(N3CCOC(c4ccc(C)cc4)C3)nc2c1` (configuration not stated), the INH in series [3] is 17 µM; in series [5], over 20 µM; in series [8], over 20 µM; in series [10], over 20 µM; in [11] it was over 20 µM. Further, the results for the remaining at 0.5 h in series [4] and in series [9] were 87.8% and 34%, respectively. This compound gave a pIC50 in series [6] of 9.10. The solubility kinetic in [7] amounted to 21.6 µM (≈ 8.33 µg/mL).
